Data: article PMC4263960 (Pediatric blood & cancer, 2013)

Key:
KT-13 Wilms xenograft = assay: PPTP in vivo xenograft testing, KT-13; parameters: species or system mice
CHLA-266 cell line = assay: DIMSCAN in vitro cytotoxicity testing, CHLA-266; type: cell-based
Procedure, shortened: (§1)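 Test compound incubated with cells of a 24-line pediatric cancer panel for 96 h at 0.1 nM to 1 μM, then assessed by DIMSCAN. Relative IC50 (rIC50) derived per line. Panel comparison value is the panel rIC50 divided by the rIC50 of each cell line.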

[1] = system: NB-SD neuroblastoma xenograft; assay: PPTP in vivo xenograft testing, NB-SD; parameters: species or system mice
COG-LL-317 cell line = assay: DIMSCAN in vitro cytotoxicity testing, COG-LL-317; type: cell-based
Procedure, shortened: as §1

[2] = system: NB-1771 neuroblastoma xenograft; assay: PPTP in vivo xenograft testing, NB-1771; parameters: species or system mice
Rh30 cell line = assay: DIMSCAN in vitro cytotoxicity testing, Rh30; type: cell-based
Procedure, shortened: as §1

MOLT-4 cell line = assay: DIMSCAN in vitro cytotoxicity testing, MOLT-4; type: cell-based
Procedure, shortened: as §1

[3] = system: ALL-31 tertiary T-cell ALL xenograft; assay: PPTP in vivo xenograft testing, ALL-31; parameters: species or system mice
[4] = system: BT-41 ependymoma xenograft; assay: PPTP in vivo xenograft testing, BT-41; parameters: species or system mice
[5] = system: ALL-2 ALL B-precursor xenograft; assay: PPTP in vivo xenograft testing, ALL-2; parameters: species or system mice
EW5 Ewing xenograft = assay: PPTP in vivo xenograft testing, EW5; parameters: species or system mice
Ramos-RA1 cell line = assay: DIMSCAN in vitro cytotoxicity testing, Ramos-RA1; type: cell-based
Procedure, shortened: as §1

[6] = 1 mg/kg IP Q4Dx3 repeated at Day 21
[7] = 1.5 mg/kg IP Q4Dx3 repeated at Day 21

With `C=C1C[C@@H]2CC[C@@]34C[C@H]5O[C@H]6[C@@H](O3)[C@H]3O[C@H](CC[C@@H]3O[C@H]6[C@H]5O4)CC(=O)C[C@@H]3[C@@H](OC)[C@@H](C[C@H](O)CN)O[C@H]3C[C@H]3O[C@@H](CC[C@@H]1O2)C[C@@H](C)C3=C` [Eribulin] the Response activity (KT-13 Wilms xenograft; 1 mg/kg IP) was “High (A high level of activity is indicated by a score of 6 or more)”, the T/C volume activity (KT-13 Wilms xenograft; 1 mg/kg IP) was “High (High activity = T/C ≤0.15)” and the “EFS T/C” value (KT-13 Wilms xenograft; [6]) was over 3.3. The “Median final RTV (CD45%)” value (KT-13 Wilms xenograft; [6]) was 1.1, the “Tumor volume T/C” value (KT-13 Wilms xenograft; 1 mg/kg IP, Day 21 or earlier) was 0.15 and the “Panel rIC50/Line rIC50” value (CHLA-266 cell line; CHLA-266) was 0.71. For the same compound, the Relative in/out% (CHLA-266 cell line; CHLA-266) was −79%, the “Ymin % (observed)” value (CHLA-266 cell line; CHLA-266) was 5.54% and the IC50 (CHLA-266 cell line; Homo sapiens, CHLA-266, 96 h, read-out: rIC50) was 0.38 nM. For the same compound, the EFS activity ([1]; 1 mg/kg IP) was “Int (Intermediate activity = criteria (a) and (b) above, but not having a net reduction in median tumor volume for treated animals at the end of the study)”, the Response activity ([1]; 1 mg/kg IP) was “Int (intermediate activity by a score of ≥2 but <6)” and the T/C volume activity ([1]; 1 mg/kg IP) was “Low (Low activity = T/C >0.45)”. For the same compound, the “EFS T/C” value [1, 6] was 2.4, the “Median final RTV (CD45%)” value [1, 6] was over 4 and the Time to event [1, 6] was 17.5. The “Tumor volume T/C” value ([1]; 1 mg/kg IP, Day 21 or earlier) was 0.53, the IC50 (COG-LL-317 cell line; 96 h, read-out: rIC50) was under 0.1 nM and the “Panel rIC50/Line rIC50” value (COG-LL-317 cell line; COG-LL-317) was over 2.74. The Relative in/out% (COG-LL-317 cell line; COG-LL-317) was −99%, the “Ymin % (observed)” value (COG-LL-317 cell line; COG-LL-317) was 0.03% and the EFS activity ([2]; 1 mg/kg IP) was “Low (Low activity = EFS T/C <2)”. For the same compound, the Response activity ([2]; 1 mg/kg IP) was “Int (intermediate activity by a score of ≥2 but <6)”, the T/C volume activity ([2]; 1 mg/kg IP) was “Low (Low activity = T/C >0.45)” and the “EFS T/C” value [2, 6] was 2.0. For the same compound, the “Median final RTV (CD45%)” value [2, 6] was over 4, the Time to event [2, 6] was 14.8 and the “Tumor volume T/C” value ([2]; 1 mg/kg IP, Day 21 or earlier) was 0.56. The “Panel rIC50/Line rIC50” value (Rh30 cell line; Rh30) was 2.47, the Relative in/out% (Rh30 cell line; Rh30) was −23% and the “Ymin % (observed)” value (Rh30 cell line; Rh30) was 12.75%. For the same compound, the IC50 (Rh30 cell line; Rh30, 96 h, read-out: rIC50) was 0.11 nM, the IC50 (MOLT-4 cell line; Homo sapiens, MOLT-4, 96 h, read-out: rIC50) was under 0.1 nM and the “Panel rIC50/Line rIC50” value (MOLT-4 cell line; MOLT-4) was over 2.74. The Relative in/out% (MOLT-4 cell line; MOLT-4) was −99%, the “Ymin % (observed)” value (MOLT-4 cell line; MOLT-4) was 0.05% and the EFS activity ([3]; 1.5 mg/kg IP) was “Int (Intermediate activity = criteria (a) and (b) above, but not having a net reduction in median tumor volume for treated animals at the end of the study)”. The Response activity ([3]; 1.5 mg/kg IP) was “High (A high level of activity is indicated by a score of 6 or more)”, the “EFS T/C” value [3, 7] was over 3.7 and the “Median final RTV (CD45%)” value ([3]; CD45%, 1.5 mg/kg IP) was 12.9%. For the same compound, the Response activity ([4]; 1 mg/kg IP) was “Int (intermediate activity by a score of ≥2 but <6)”, the T/C volume activity ([4]; 1 mg/kg IP) was “Int (Intermediate activity = T/C ≤0.45 but >0.15)” and the “Median final RTV (CD45%)” value [4, 6] was 1.3. The “Tumor volume T/C” value ([4]; 1 mg/kg IP, Day 21 or earlier) was 0.42, the EFS activity ([5]; 1.5 mg/kg IP) was “High (High activity requires: (a) an EFS T/C >2; (b) a significant difference in EFS distributions, and (c) a net reduction in median tumor volume for animals in the treated group at the end of treatment as compared to at treatment initiation)” and the Response activity ([5]; 1.5 mg/kg IP) was “High (A high level of activity is indicated by a score of 6 or more)”. For the same compound, the “EFS T/C” value [5, 7] was over 2.8, the “Median final RTV (CD45%)” value ([5]; CD45%, 1.5 mg/kg IP) was 0.0% and the EFS activity (EW5 Ewing xenograft; 1 mg/kg IP) was “Int (Intermediate activity = criteria (a) and (b) above, but not having a net reduction in median tumor volume for treated animals at the end of the study)”. For the same compound, the Response activity (EW5 Ewing xenograft; 1 mg/kg IP) was “Int (intermediate activity by a score of ≥2 but <6)”, the T/C volume activity (EW5 Ewing xenograft; 1 mg/kg IP) was “High (High activity = T/C ≤0.15)” and the “EFS T/C” value (EW5 Ewing xenograft; [6]) was 3.3. For the same compound, the “Median final RTV (CD45%)” value (EW5 Ewing xenograft; [6]) was over 4, the Time to event (EW5 Ewing xenograft; [6]) was 41.3 and the “Tumor volume T/C” value (EW5 Ewing xenograft; 1 mg/kg IP, Day 21 or earlier) was 0.13. The IC50 (Ramos-RA1 cell line; 96 h, read-out: rIC50) was under 0.1 nM, the “Panel rIC50/Line rIC50” value (Ramos-RA1 cell line; Ramos-RA1) was over 2.74 and the Relative in/out% (Ramos-RA1 cell line; Ramos-RA1) was −100%. The “Ymin % (observed)” value (Ramos-RA1 cell line; Ramos-RA1) was 0.00%.
